Measurements from ChEMBL document CHEMBL1122688, “Antimycotic azoles. 7. Synthesis and antifungal properties of a series of novel triazol-3-ones” (1984).

Tests used:
[1] = In vivo activity against microsporosis guinea pig, measured as the ratio of animals cured/animals infected (C/I) at dose 10 mg/kg; 4/34; format: functional
[2] = In vivo activity against vaginal candidoses in rats, measured as the ratio of animals cured/animals infected (C/I) at dose 2.5 mg/kg; 2/8; format: functional
[3] = In vivo activity against microsporosis guinea pig, measured as the ratio of animals cured/animals infected (C/I) at dose 2.5 mg/kg;0/14; format: functional
[4] = In vivo activity against vaginal candidoses in rats, measured as the ratio of animals cured/animals infected (C/I) at dose 10 mg/kg; 173/181; format: functional
[5] = In vivo activity against vaginal candidoses in rats, measured as the ratio of animals cured/animals infected (C/I) at dose 1.25 mg/kg; 0/12; format: functional
[6] = In vivo activity against microsporosis guinea pig, measured as the ratio of animals cured/animals infected (C/I) at dose 20 mg/kg; 30/30; format: functional
[7] = tested on: Aspergillus fumigatus; experiment: In vitro antifungal activity against Aspergillus fumigatus; format: functional
Procedure, shortened: (§1)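 Fungal growth-inhibition screen (Godefroi method) against dermatophytes, yeasts, moulds and other fungi. The value is the lowest concentration (µg/mL) giving total inhibition of growth, tested up to 100 µg/mL.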

[8] = tested on: Trichophyton benhamiae; experiment: In vitro antifungal activity against Trichophyton mentagrophytes; format: functional, Arthroderma benhamiae; procedure, shortened: as §1
[9] = tested on: Trichophyton rubrum; experiment: In vitro antifungal activity against Trichophyton rubrum; format: functional; procedure, shortened: as §1
[10] = tested on: Cryptococcus neoformans; experiment: In vitro antifungal activity against Cryptococcus neoformans; format: functional; procedure, shortened: as §1
[11] = tested on: Phialophora verrucosa; experiment: In vitro antifungal activity against Phialophora verrucosa; format: functional; procedure, shortened: as §1
[12] = In vivo activity against microsporosis guinea pig, measured as the ratio of animals cured/animals infected (C/I) at dose 10 mg/kg; C/I = 5/6; format: functional
[13] = In vitro antifungal activity against Mucor sp; format: functional; procedure, shortened: as §1
[14] = tested on: Microsporum canis; experiment: In vitro antifungal activity against Microsporum canis; format: functional; procedure, shortened: as §1
[15] = tested on: Candida albicans; experiment: In vitro antifungal activity against Candida albicans; format: functional; procedure, shortened: as §1
[16] = In vivo activity against microsporosis guinea pig, measured as the ratio of animals cured/animals infected (C/I) at dose 1.25 mg/kg; C/I = 0/6; format: functional
[17] = tested on: Sporothrix schenckii; experiment: In vitro antifungal activity against Sporothrix schenck ii; format: functional; procedure, shortened: as §1
[18] = tested on: Candida tropicalis; experiment: In vitro antifungal activity against Candida tropicalis; format: functional; procedure, shortened: as §1
[19] = In vivo activity against microsporosis guinea pig, measured as the ratio of animals cured/animals infected (C/I) at dose 2.5 mg/kg; C/I = 1/6; format: functional
[20] = In vivo activity against vaginal candidoses in rats, measured as the ratio of animals cured/animals infected (C/I) at dose 2.5 mg/kg; C/I = 1/6; format: functional
[21] = tested on: Saprolegnia; experiment: In vitro antifungal activity against Saprolegnia sp; format: functional; procedure, shortened: as §1
[22] = In vivo activity against vaginal candidoses in rats, measured as the ratio of animals cured/animals infected (C/I) at dose 0.63 mg/kg; C/I = 4/12; format: functional
[23] = In vivo activity against microsporosis guinea pig, measured as the ratio of animals cured/animals infected (C/I) at dose 2.5 mg/kg; C/I = 3/10; format: functional
[24] = In vivo activity against microsporosis guinea pig, measured as the ratio of animals cured/animals infected (C/I) at dose 10 mg/kg; C/I = 4/8; format: functional
[25] = In vivo activity against microsporosis guinea pig, measured as the ratio of animals cured/animals infected (C/I) at dose 1.25 mg/kg; C/I = 0/8; format: functional
[26] = In vivo activity against vaginal candidoses in rats, measured as the ratio of animals cured/animals infected (C/I) at dose 10 mg/kg; C/I = 10/12; format: functional
[27] = In vivo activity against vaginal candidoses in rats, measured as the ratio of animals cured/animals infected (C/I) at dose 2.5 mg/kg; C/I = 13/15; format: functional
[28] = tested on: Rattus norvegicus; experiment: In vivo activity against vaginal candidoses in rats, measured as the ratio of animals cured/animals infected (C/I) at dose 1.25 mg/kg; C/I = 16/18; format: functional
[29] = In vivo activity against microsporosis guinea pig, measured as the ratio of animals cured/animals infected (C/I) at dose 10 mg/kg; C/I = 2/4; format: functional
[30] = In vivo activity against vaginal candidoses in rats, measured as the ratio of animals cured/animals infected (C/I) at dose 2.5 mg/kg; C/I = 0/2; format: functional
[31] = In vivo activity against microsporosis guinea pig, measured as the ratio of animals cured/animals infected (C/I) at dose 2.5 mg/kg; C/I = 0/2; format: functional
[32] = In vivo activity against vaginal candidoses in rats, measured as the ratio of animals cured/animals infected (C/I) at dose 10 mg/kg; C/I = 4/4; format: functional
[33] = In vivo activity against vaginal candidoses in rats, measured as the ratio of animals cured/animals infected (C/I) at dose 1.25 mg/kg; C/I = 6/6; format: functional
[34] = In vivo activity against vaginal candidoses in rats, measured as the ratio of animals cured/animals infected (C/I) at dose 0.63 mg/kg; C/I = 4/11; format: functional
[35] = In vivo activity against microsporosis guinea pig, measured as the ratio of animals cured/animals infected (C/I) at dose 2.5 mg/kg; C/I = 0/8; format: functional
[36] = In vivo activity against microsporosis guinea pig, measured as the ratio of animals cured/animals infected (C/I) at dose 10 mg/kg; C/I = 2/6; format: functional
[37] = In vivo activity against vaginal candidoses in rats, measured as the ratio of animals cured/animals infected (C/I) at dose 2.5 mg/kg; C/I = 6/6; format: functional
[38] = In vivo activity against microsporosis guinea pig, measured as the ratio of animals cured/animals infected (C/I) at dose 2.5 mg/kg; 0/2; format: functional
[39] = In vivo activity against vaginal candidoses in rats, measured as the ratio of animals cured/animals infected (C/I) at dose 2.5 mg/kg; 0/2; format: functional
[40] = In vivo activity against microsporosis guinea pig, measured as the ratio of animals cured/animals infected (C/I) at dose 10 mg/kg; 1/2; format: functional
[41] = tested on: Rattus norvegicus; experiment: In vivo activity against vaginal candidoses in rats, measured as the ratio of animals cured/animals infected (C/I) at dose 1.25 mg/kg; C/I = 13/33; format: functional
[42] = In vivo activity against vaginal candidoses in rats, measured as the ratio of animals cured/animals infected (C/I) at dose 10 mg/kg; C/I = 12/12; format: functional
[43] = In vivo activity against microsporosis guinea pig, measured as the ratio of animals cured/animals infected (C/I) at dose 2.5 mg/kg; C/I = 11/12; format: functional
[44] = In vivo activity against vaginal candidoses in rats, measured as the ratio of animals cured/animals infected (C/I) at dose 2.5 mg/kg; C/I = 29/34; format: functional
[45] = In vivo activity against microsporosis guinea pig, measured as the ratio of animals cured/animals infected (C/I) at dose 10 mg/kg; C/I = 6/6; format: functional
[46] = In vivo activity against microsporosis guinea pig, measured as the ratio of animals cured/animals infected (C/I) at dose 1.25 mg/kg; C/I = 12/15; format: functional
[47] = In vivo activity against vaginal candidoses in rats, measured as the ratio of animals cured/animals infected (C/I) at dose 0.63 mg/kg; C/I = 7/40; format: functional
[48] = In vivo activity against vaginal candidoses in rats, measured as the ratio of animals cured/animals infected (C/I) at dose 2.5 mg/kg; C/I = 4/11; format: functional
[49] = In vivo activity against vaginal candidoses in rats, measured as the ratio of animals cured/animals infected (C/I) at dose 10 mg/kg; C/I = 5/6; format: functional
[50] = In vivo activity against microsporosis guinea pig, measured as the ratio of animals cured/animals infected (C/I) at dose 10 mg/kg; C/I = 4/4; format: functional
[51] = In vivo activity against vaginal candidoses in rats, measured as the ratio of animals cured/animals infected (C/I) at dose 0.63 mg/kg; C/I = 0/4; format: functional
[52] = In vivo activity against microsporosis guinea pig, measured as the ratio of animals cured/animals infected (C/I) at dose 2.5 mg/kg; C/I = 2/6; format: functional
[53] = tested on: Rattus norvegicus; experiment: In vivo activity against vaginal candidoses in rats, measured as the ratio of animals cured/animals infected (C/I) at dose 1.25 mg/kg; C/I = 3/12; format: functional

| Compound | Inhibition [7] [µg/mL] | Inhibition [8] [µg/mL] | Inhibition [9] [µg/mL] | Inhibition [10] [µg/mL] | Inhibition [11] [µg/mL] | Inhibition [13] [µg/mL] | Inhibition [14] [µg/mL] | Inhibition [15] [µg/mL] | Inhibition [17] [µg/mL] | Inhibition [18] [µg/mL] | Inhibition [21] [µg/mL] | other results |
| --- | --- | --- | --- | --- | --- | --- | --- | --- | --- | --- | --- | --- |
| CC(=O)N1CCN(c2ccc(OCC3COC(Cn4ccnc4)(c4ccc(Cl)cc4Cl)O3)cc2)CC1 (stereo not drawn) [KETOCONAZOLE] |  |  |  |  |  |  |  |  |  |  |  | C/I ratio [1]: 0.118; C/I ratio [2]: 0.25; C/I ratio [3]: 0; C/I ratio [4]: 0.956; C/I ratio [5]: 0; C/I ratio [6]: 1 |
| Cc1nn(C(C)C)c(=O)n1-c1ccc(N2CCN(c3ccc(OC[C@@H]4COC(Cn5ccnc5)(c5ccc(Cl)cc5Cl)O4)cc3)CC2)cc1 (stereo partly drawn) | >100 | 100 | >100 | >100 | >100 | >100 | >100 | 100 | >100 | 1 | >100 | C/I ratio [12]: 0.833; C/I ratio [16]: 0; C/I ratio [19]: 1; C/I ratio [20]: 1 |
| CCn1ncn(-c2ccc(N3CCN(c4ccc(OC[C@@H]5COC(Cn6cncn6)(c6ccc(Cl)cc6Cl)O5)cc4)CC3)cc2)c1=O (stereo partly drawn) | >100 | 1 | 1 | 10 | >100 | >100 | >100 | 100 | >100 | 1 | >100 | C/I ratio [22]: 4; C/I ratio [23]: 0.3; C/I ratio [24]: 0.5; C/I ratio [25]: 0; C/I ratio [26]: 0.833; C/I ratio [27]: 0.867; C/I ratio [28]: 16 |
| CC(C)n1ncn(-c2ccc(N3CCN(c4ccc(OC[C@@H]5COC(Cn6ccnc6)(c6ccc(Cl)cc6Cl)O5)cc4)CC3)cc2)c1=O (stereo partly drawn) | >100 | 100 | 100 | >100 | >100 | >100 | >100 | 100 | >100 | 100 | >100 | C/I ratio [29]: 0.5; C/I ratio [30]: 0; C/I ratio [31]: 0 |
| CCCn1ncn(-c2ccc(N3CCN(c4ccc(OC[C@@H]5COC(Cn6ccnc6)(c6ccc(Cl)cc6Cl)O5)cc4)CC3)cc2)c1=O (stereo partly drawn) | >100 | 100 | 100 | >100 | >100 | >100 | >100 | >100 | >100 | >100 | >100 | C/I ratio [30]: 0; C/I ratio [32]: 1 |
| Cc1nn(CC(C)C)c(=O)n1-c1ccc(N2CCN(c3ccc(OC[C@@H]4COC(Cn5cncn5)(c5ccc(Cl)cc5Cl)O4)cc3)CC2)cc1 (stereo partly drawn) | >100 | 10 | >100 | 100 | >100 | > 100 | >100 | 100 | >100 | 1 | >100 | C/I ratio [33]: 1; C/I ratio [34]: 0.364; C/I ratio [25]: 0; C/I ratio [35]: 0; C/I ratio [36]: 0.333; C/I ratio [37]: 1 |
| C=CCn1ncn(-c2ccc(N3CCN(c4ccc(OC[C@@H]5COC(Cn6ccnc6)(c6ccc(Cl)cc6Cl)O5)cc4)CC3)cc2)c1=O (stereo partly drawn) |  |  |  |  |  |  |  |  |  |  |  | C/I ratio [38]: 0; Lowest level of total inhibition [14]: > 100 µg/mL; C/I ratio [39]: 0; C/I ratio [40]: 1 |
| CCC(C)n1ncn(-c2ccc(N3CCN(c4ccc(OC[C@@H]5COC(Cn6cncn6)(c6ccc(Cl)cc6Cl)O5)cc4)CC3)cc2)c1=O (stereo partly drawn) | >100 | 10 | 10 | 100 | >100 | >100 | >100 | >100 | >100 | 100 | >100 | C/I ratio [41]: 0.394; C/I ratio [42]: 1; C/I ratio [43]: 11; C/I ratio [44]: 0.853; C/I ratio [45]: 1; C/I ratio [46]: 0.8; C/I ratio [47]: 0.175 |
| Cn1ncn(-c2ccc(N3CCN(c4ccc(OC[C@@H]5COC(Cn6ccnc6)(c6ccc(Cl)cc6Cl)O5)cc4)CC3)cc2)c1=O (stereo partly drawn) | 100 | 1 | 1 | 1 | >100 | >100 | >100 | >100 | >100 | 1 | 100 | C/I ratio [48]: 0.364; C/I ratio [49]: 0.833; C/I ratio [50]: 1; C/I ratio [51]: 0; C/I ratio [52]: 0.333; C/I ratio [16]: 0; C/I ratio [53]: 0.25 |
